In ChEMBL document CHEMBL1123749, “O-carbamoylsalicylates: agents for modification of hemoglobins” (J Med Chem, 1987):

Columns and labels:
Type in all cases: functional
[1] = Effect of compound on modification of deoxy form of hemoglobin was expressed as percent modification at 5 mM concentration
How it was run: (§1)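 Human hemoglobin A (1.0 mM) treated with reagent in 0.1 M Tris-HCl buffer, pH 7.3, at 37 °C for 2 h. Extent of modification and oxygen affinity (p50, mm) then determined by a previously described method; p50 read with and without inositol hexaphosphate. Reagent concentration uncertain for some compounds owing to incomplete solubility.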

[2] = Effect of compound on modification of oxy form of hemoglobin was expressed as percent modification at 10 mM concentration; how it was run: as §1
[3] = Effect of compound on modification of oxy form of hemoglobin was expressed as percent modification at 5 mM concentration; how it was run: as §1
[4] = Effect of compound on oxygen affinity, was expressed as P50 (mmHg) at 10 mM concentration in the presence of 2 mM Inositol hexa phosphate (IHP)
How it was run: (§2)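 Hemoglobin A (1.0 mM) incubated with carbamate reagent in 0.1 M Tris-HCl, pH 7.3, at 37 °C for 2 h. Extent of modification and oxygen affinity (p50, mmHg) then measured by a previously described method. Oxygen binding was read with and without inositol hexaphosphate. At 10 mM, reagent concentration is uncertain for some compounds because of incomplete solubility.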

[5] = Effect of compound on oxygen affinity, was expressed as P50 (mmHg) at 5 mM concentration in the absence of Inositol hexa phosphate (IHP); how it was run: as §1
[6] = Effect of compound on oxygen affinity, was expressed as P50 (mmHg) at 5 mM concentration in the presence of Inositol hexa phosphate (IHP); how it was run: as §1
[7] = Effect of compound on oxygen affinity, was expressed as P50 (mmHg) at 10 mM concentration in the absence of Inositol hexa phosphate (IHP); how it was run: as §2
[8] = Effect of compound on modification of deoxy form of hemoglobin expressed as percent modification at 5 mM concentration; how it was run: as §2
[9] = Effect of compound on modification of oxy form of hemoglobin expressed as percent modification at 5 mM concentration; how it was run: as §2
[10] = Effect of compound on oxygen affinity, expressed as P50 (mmHg) at 10 mM concentration in the absence of Inositol hexa phosphate (IHP); how it was run: as §2
[11] = Effect of compound on oxygen affinity, expressed as P50 (mmHg) at 10 mM concentration in the presence of 2 mM Inositol hexa phosphate (IHP); how it was run: as §2
[12] = Effect of compound on oxygen affinity, expressed as P50 (mmHg) at 5 mM concentration in the absence of Inositol hexa phosphate (IHP); how it was run: as §2
[13] = Effect of compound on oxygen affinity, expressed as P50 (mmHg) at 5 mM concentration in the presence of Inositol hexa phosphate (IHP); how it was run: as §2
[14] = Effect of compound on modification of oxy form of hemoglobin expressed as percent modification at 10 mM concentration; how it was run: as §2
[15] = Effect of compound on modification of oxy form of hemoglobin was expressed as percent modification at 10 mM concentration, concentration is uncertain due to incomplete solubility; how it was run: as §2

Row | Structure (SMILES) | Modification of hemoglobin [1] [%] | Modification of hemoglobin [2] [%] | Modification of hemoglobin [3] [%] | P50 [4] [mmHg] | P50 [5] [mmHg] | P50 [6] [mmHg] | P50 [7] [mmHg] | Modification of hemoglobin [8] [%] | Modification of hemoglobin [9] [%] | P50 [10] [mmHg] | P50 [11] [mmHg] | P50 [12] [mmHg] | P50 [13] [mmHg] | Modification of hemoglobin [14] [%] | Modification of hemoglobin [15] [%]
1 | COC(=O)c1ccccc1OC(N)=O | 52 | 83 | 54 | 25 | 6 | 35 | 6 |  |  |  |  |  |  |  | 
2 | NC(=O)Oc1ccccc1C(=O)O | 58 | 94 | 62 | 22 | 6 | 33 | 6 |  |  |  |  |  |  |  | 
3 | NC(=O)Oc1ccccc1 |  |  |  |  |  |  |  | 40 | 44 | 5 | 30 | 6 | 39 | 67 | 
4 | NC(=O)Oc1ccccc1C(=O)OCc1ccccc1 | 46 |  | 45 |  | 6 | 37.5 |  |  |  |  |  |  |  |  | 
5 | CN(C)C(=O)Oc1c(Br)cc(Br)cc1C(=O)OCc1ccccc1 | 0 | 0 | 0 | 41 | 6 | 41 | 7 |  |  |  |  |  |  |  | 
6 | CN(C)C(=O)Oc1ccccc1C(=O)OCc1ccccc1 | 0 | 0 | 0 | 44 | 6 | 42 | 6 |  |  |  |  |  |  |  | 
7 | CN(C)C(=O)Oc1ccccc1C(=O)O |  |  |  | 42 |  |  | 6 |  |  |  |  |  |  |  | 0
8 | COC(=O)c1ccc(OC(N)=O)cc1 | 58 | 89 | 61 | 23 | 6 | 33 | 6.5 |  |  |  |  |  |  |  | 
